Screening results from PubChem BioAssay.
PKA kinase inh: inhibitors of human PKA kinase activity, primary screen, biochemical, ATP-depletion luminescence, Kemptide substrate | cAMP-dependent protein kinase catalytic subunit alpha (Homo sapiens), P17612 | PKA Kemptide phosphorylation, Kinase-Glo ATP luminescence | inhibition, % at 6 µM | actives 0.1% (n = 65,000) | AID 524, 2006;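 active = inhibition above the screen-wide mean inhibition plus 3 SD, cut at about 21% in these data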
JNK3 blocker: JNK3 kinase activity inhibitors, primary screen, biochemical, human, purified enzyme; Mitogen-activated protein kinase 10 (Homo sapiens), P53779; AID 746, 2007; HTS; actives 0.61% (n = 60,000); inhibition, % at 8 µM; in the data active = inhibition above about 17%
MT1-MMP txn act: MT1-MMP promoter reporter activation – cell-based, luciferase luminescence, primary screen; actives 0.16% (n = 86,000); AID 750, 2007; HT1080 MT1-MMP promoter luciferase reporter, overnight; hits give high values; activation factor at 10 µM;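 active = activation factor of at least 2 for MT1-MMP transcription at 10 µM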
SF-1 act: activators of human SF-1, primary screen, cell-based, CHO-K1, Gal4-SF-1 LBD, luciferase luminescence; CHO-K1 Gal4-SF-1 LBD luciferase reporter; % increase over DMSO SF-1-specific signal; Steroidogenic factor 1 (Homo sapiens), Q13285; actives 1.9% (n = 65,000); activation, % at 10 µM;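 active = activation above the mean activation of all tested compounds plus 3 SD, cut at about 50% in these data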
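Material: Gal4–SF-1 LBD one-hybrid luciferase reporter in CHO-K1 cells | Amount: 4,000 cells per well | Compound dosing: 10 µM single point, 1% DMSO | Schedule: 20 h compound treatment, 37 °C | Measured by: SteadyLite luciferase luminescence | Evaluation: Percent activation versus DMSO | Control set: DMSO-treated SF-1-transfected cells as negative, DMSO-treated mock-transfected cells lacking SF-1 as background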
RORA act: activators of orphan receptor RORA, primary screen, cell-based, luminescence; actives 1.5% (n = 65,000); CHO-K1 Gal4-RORA LBD luciferase reporter; percent increase over mock-subtracted basal signal; activation, % at 10 µM;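 active = activation above the mean of all tested compounds plus 3 SD, cut at about 49% in these data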
ROCK2 inh: inhibitors of human ROCK2 kinase, primary screen, biochemical, high-throughput, luminescence; inhibition, % at 6 µM; purified ROCK2, Kinase-Glo ATP depletion luminescence; Rho-associated protein kinase 2 (Homo sapiens), O75116; actives 0.35% (n = 60,000);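 active = inhibition above the screen-wide mean inhibition plus 3 SD, cut at about 18% in these data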
Large screens that a line does not name were inactive. In the library only some 2.5% were active in any assay of this set; here they are far more common.

Cc1cc(OC(=O)c2ccco2)c2c(C)cc(=O)oc2c1	none (no result: PKA kinase inh, JNK3 blocker, SF-1 act, RORA act, ROCK2 inh)
CC(=O)Oc1ccc(Oc2ccc(-c3noc(C)n3)cc2)cc1	none
c1nc(N2CCOCC2)c2[nH]cnc2n1	ROCK2 inh 26
CCOC(=O)Cc1c(C)nc2cc(-c3ccc(Cl)cc3)[nH]n2c1=O	none
Cc1sc2nc3ccc(N4CCCCC4)nn3c(=O)c2c1C	none
CCN(CC)CCCNC(=O)Cc1c(C(=O)O)n(C)c2ccccc12	none
O=C(Nc1nc(-c2nc3ccccc3s2)cs1)C1COc2ccccc2O1 (stereo not given)	SF-1 act 55
COC(=O)N1[C@H](C)C=C[C@]1(Cc1ccccc1)C(=O)NCc1ccc(C)o1	none (no result: PKA kinase inh, JNK3 blocker, SF-1 act, RORA act, ROCK2 inh)
Cc1cc(C(=O)Nc2nc3ccc(S(C)(=O)=O)cc3s2)c(C)o1	SF-1 act 50, RORA act 89
O=C(NCc1cccs1)c1cc(-c2cccs2)on1	SF-1 act 53, RORA act 83
Cc1ccc(C2=NN3C(C2)c2ccccc2OC32C(=O)Nc3ccccc32)cc1 (stereo not given)	MT1-MMP txn act 2 (no result: PKA kinase inh, JNK3 blocker, SF-1 act, RORA act, ROCK2 inh)
COc1ccc(CNC(=O)c2cc(-c3cccs3)on2)cc1	none
Cc1csc(NC(=O)c2sc3nc(-c4cccs4)ccc3c2N)n1	SF-1 act 50
O=C(CNc1ccccc1)Nc1ccc(F)cc1	SF-1 act 61
c1ccn2c(SCc3cn4ccsc4n3)nnc2c1	SF-1 act 71, RORA act 61
Cc1cccc(OCCn2c(=O)n(C)c3ccccc32)c1	SF-1 act 81, RORA act 67
CCOC(=O)C1CCCN(c2ncnc3c2cnn3-c2cccc(C)c2)C1 (stereo not given)	none (no result: JNK3 blocker, ROCK2 inh)
Cc1cc(NC(=O)c2cccs2)n(-c2ccccc2)n1	none (no result: PKA kinase inh, JNK3 blocker, SF-1 act, RORA act, ROCK2 inh)
COc1ccc(-c2noc(-c3ccco3)n2)cc1OC	SF-1 act 50
Cc1ccc2c(COC(=O)c3n[nH]c4ccccc34)cc(=O)oc2c1	none (no result: JNK3 blocker, ROCK2 inh)
C/C(N)=C(/C#N)C(=O)CSc1nc2ccc(C)cc2[nH]1	SF-1 act 77
Cc1cc(NCCN2CCOCC2)n2ncc(-c3ccccc3)c2n1	SF-1 act 91, RORA act 66
CCN(CC)S(=O)(=O)c1cc([N+](=O)[O-])ccc1NNC(=O)Nc1ccc(Cl)c(Cl)c1	none (no result: PKA kinase inh, JNK3 blocker, SF-1 act, RORA act, ROCK2 inh)
COc1ccc(CC(=O)Nc2nc(C)cs2)cc1OC	JNK3 blocker 32
C=CCn1c(SCC(=O)Nc2nnc(CC)s2)nnc1-c1ccco1	none
CCOC(=O)c1sc2ncnc(N3CCN(c4ccc(OC)cc4)CC3)c2c1C	none
COc1ccc(-c2nc(-c3ccncc3)no2)cc1OC	SF-1 act 74, RORA act 68
Cc1nc2ncnn2c(C)c1CCC(=O)N1CC(C)CC(C)C1 (stereo not given)	none (no result: PKA kinase inh, JNK3 blocker, SF-1 act, RORA act, ROCK2 inh)
c1ccc(-n2ncc3c(N4CCC5(CC4)OCCO5)ncnc32)cc1	none (no result: PKA kinase inh, JNK3 blocker, SF-1 act, RORA act, ROCK2 inh)
COc1ccc2nc(NC(=O)c3cccc(S(=O)(=O)N4CCOCC4)c3)sc2c1	none (no result: PKA kinase inh, JNK3 blocker, SF-1 act, RORA act, ROCK2 inh)
CCOC(=O)c1cnn2c(C)cc(-c3ccc(F)cc3)nc12	RORA act 68
CC1CCCC(C)N1C(=O)c1cc(-c2ccc(Cl)c(Cl)c2)on1 (stereo not given)	RORA act 76
COc1ccc(C2C(C#N)=C(N)SC(N)=C2C#N)cc1OC	JNK3 blocker 22
COc1nc(C)ccc1-c1noc(-c2ccco2)n1	RORA act 67 (no result: MT1-MMP txn act)
Cc1c(NC(=O)C2(C)CCCCC2)c(=O)n(-c2ccccc2)n1C	none
COc1cccc(C(=O)NCc2cn3ccsc3n2)c1	none
CCCCOc1ccc(-c2nnn(CC(=O)Nc3ncc(CC(=O)OCC)s3)n2)cc1	none
COc1cccc(NC(=O)CCCn2c(=O)[nH]c3ccccc3c2=O)c1	JNK3 blocker 19
